Series [1] relates to PAM212. Description: Drug uptake in mouse PAM212 cells assessed as intracellular 5-aminolaevulinic acid level per mg of protein at 0.1 mM after 4 hrs. The series is classed as ADME, cell-based. The settings on record: pam212, 4 h, 100 µM.
In series [2] the test system is PAM212. Description: Cytotoxicity against mouse PAM212 cells after 24 hrs in absence of 2.5 J/cm2 blue light by MTT assay. The series is classed as functional, cell-based. The method, boiled down:
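Dark toxicity. PAM212 keratinocytes (RPMI-1640, 10% FCS) were seeded about 5 × 10^4 cells/well and grown 48 h, PBS-washed, then given drug for 4 h without irradiation. Medium was replaced and cells were kept a further 24 h. MTT 1 mg/mL for 3 h, formazan dissolved in DMSO, absorbance at 570 nm.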
Background: Formazan colour is commonly taken as a measure of viable cells.

In series [3] the test system is PAM212. Description: Drug uptake in mouse PAM212 cells assessed as PpIX production per mg of protein at 0.1 mM after 4 hrs. In kind it is ADME, cell-based. To be noted: pam212, 4 h, 100 µM. In outline: (§1)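 Cells (PAM212; A549 in F12K; Caco-2 in EMEM, 37 °C, 5% CO2) were seeded in 100 mm dishes and grown 48 h at 37 °C. After PBS washing they were incubated 4 h at 37 °C with 0.1 or 1 mM drug, washed, lysed 15 min and scraped, then centrifuged at 1800 g for 10 min. Supernatant PpIX was read by fluorescence (410/635 nm) against a PpIX standard curve and normalized to protein by BCA.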

Series [4] deals with PAM212. Description: Drug uptake in mouse PAM212 cells assessed as enhanced PpIX fluorescence at 0.01 mM after 6 hrs. In kind it is ADME, cell-based. To be noted: pam212, 6 h, 10 µM. The method, boiled down: (§2)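 PAM212 cells were seeded 5 × 10^4/well, grown 48 h, PBS-washed and incubated with drug at 0.01 or 0.1 mM in serum-free medium for 4 or 6 h. Untreated wells gave background and ALA wells served as reference. Well fluorescence: excitation 410 nm, emission 635 nm, scans 600–750 nm. Mean intensity (arbitrary units) after control subtraction, calibrated against rhodamine B.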

Series [5] deals with PAM212. Description: Drug uptake in mouse PAM212 cells assessed as enhanced PpIX fluorescence at 0.1 mM after 6 hrs. In kind it is ADME, cell-based. The settings on record: pam212, 6 h, 100 µM. In outline:
as §2

In series [6] the test system is PAM212. Description: Drug uptake in mouse PAM212 cells assessed as PpIX production per mg of protein at 1 mM after 4 hrs. In kind it is ADME, cell-based. The settings on record: pam212, 4 h, 1000 µM. The method, boiled down: as §1
The nature of series [7]: Chromatographic hydrophobicity index in methanol solution under isocratic conditions at pH 6.8. The series is classed as physicochemical. The method, boiled down: (§3)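 RP-HPLC on a C18 column at 35 °C, 0.7 mL/min. Mobile phase was CH3CN or CH3OH with 50 mM aq ammonium formate (pH 6.8). […], with t0 from uracil and tR measured in duplicate. Six isocratic compositions were chosen so that −1.5 < log k < 0.6, and the index was derived from the linear log k versus organic-fraction relation.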

The subject of series [8] is PAM212. Description: Drug uptake in mouse PAM212 cells assessed as intracellular 5-aminolaevulinic acid level per mg of protein at 1 mM after 4 hrs. In kind it is ADME, cell-based. To be noted: pam212, 4 h, 1000 µM.
In series [9] the test system is PAM212. Description: Drug uptake in mouse PAM212 cells assessed as enhanced PpIX fluorescence at 0.01 mM after 4 hrs. To be noted: pam212, 4 h, 10 µM. The series is classed as ADME, cell-based. The method, boiled down:
as §2

For series [10], the system named is PAM212. Description: Phototoxicity against mouse PAM212 cells assessed as cell viability at 0.01 mM after 4 hrs irradiated with 2.5 J/cm2 blue light by MTT assay relative to control. In kind it is functional, cell-based. The method, boiled down:
(§4)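 PAM212 cells were seeded about 5 × 10^4/well, grown 48 h, PBS-washed and incubated 4 h with drug at 0.01, 0.1 or 1 mM. Blue light (peak 420 nm) was delivered at 2.5 J/cm², although the methods section states 1.25 J/cm². Medium was then replaced and cells kept 24 h. MTT 1 mg/mL for 3 h, DMSO, A570; survival as % of non-irradiated drug-treated controls.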

For series [11], the system named is PAM212. Description: Phototoxicity against mouse PAM212 cells assessed as cell viability at 0.1 mM after 4 hrs irradiated with 2.5 J/cm2 blue light by MTT assay relative to control. The series is classed as functional. The settings on record: PAM212, light or radiation study, read-out: Activity. The method, boiled down:
as §4

Series [12] deals with PAM212. Description: Drug uptake in mouse PAM212 cells assessed as enhanced PpIX fluorescence at 0.1 mM after 4 hrs. The series is classed as ADME, cell-based. To be noted: pam212, 4 h, 100 µM. The method, boiled down:
as §2

The nature of series [13]: Chromatographic hydrophobicity index in acetonitrile solution under isocratic conditions at pH 6.8. In kind it is physicochemical. The method, boiled down:
as §3

The subject of series [14] is Caco-2. Description: Drug uptake in human Caco-2 cells assessed as intracellular 5-aminolaevulinic acid level per mg of protein at 1 mM after 4 hrs. The series is classed as ADME, cell-based. To be noted: caco-2, 4 h, 1000 µM.
Series [15] concerns Caco-2. Description: Drug uptake in human Caco-2 cells assessed as PpIX production per mg of protein at 1 mM after 4 hrs. In kind it is ADME, cell-based. To be noted: caco-2, 4 h, 1000 µM. In outline:
as §1

The subject of series [16] is A549. Description: Drug uptake in human A549 cells assessed as intracellular 5-aminolaevulinic acid level per mg of protein at 0.1 mM after 4 hrs. To be noted: a549, 4 h, 100 µM. In kind it is ADME, cell-based.
The subject of series [17] is A549. Description: Drug uptake in human A549 cells assessed as PpIX production per mg of protein at 0.1 mM after 4 hrs. To be noted: a549, 4 h, 100 µM. In kind it is ADME, cell-based. In outline:
as §1

Calls of active or inactive are those of the source. The calls are words filed in the database; no cut-off is given here.

`COC(=O)CCC(=O)CNC(=O)[C@H](CCSC)NC(C)=O`: the Drug uptake is 3.28 µg/mg with PAM212 [1]; 315 ng/mg in the series with PAM212 [3]; “Active” in the series with PAM212 [4]; “Active” in the series with PAM212 [5]; 295 ng/mg in the series with PAM212 [6]; 13.2 µg/mg in the series with PAM212 [8]. Further, the Drug uptake entry in the series with PAM212 [9] and in the series with PAM212 [12] was “Active” in each case. Further, the result in the series with PAM212 [2] was inactive. For the same compound, the values for the CHI in [7] and in series [13] were 41.4 and 28.89, respectively. Further, in the series with PAM212 [10], the result was Active. The viability at 100 µM in the series on PAM212 [11] amounted to 3%.

Consider `COC(=O)CCC(=O)CNC(=O)[C@H](Cc1ccccc1)NC(C)=O`, for which the Drug uptake in the series on PAM212 [1] was 2.9 µg/mg; with PAM212 [3], 313 ng/mg; in the series on PAM212 [4], “Active”; with PAM212 [5], “Active”; in the series with PAM212 [6], 295 ng/mg; in the series with Caco-2 [14] it was 11.9 µg/mg. Also, the Drug uptake is 13.7 µg/mg with PAM212 [8]; 594 ng/mg in the series on Caco-2 [15]; 0.38 µg/mg with A549 [16]; “Active” in the series on PAM212 [9]; “Active” in the series on PAM212 [12]; 4.42 ng/mg with A549 [17]. In addition, the result in the series on PAM212 [2] was inactive. Further, the CHI in series [7] amounted to 52.96; in [13], 34.71. The outcome with PAM212 [10] was Active. For the same compound, the viability at 100 µM in the series on PAM212 [11] was determined as 3%.
